Screening results deposited in PubChem by several laboratories.
In the library only some 2.1% were active in any assay of this set; here they are far more common.
UCH37 inh: inhibitors of human deubiquitinating enzyme UCH37; Q9Y5K5; purified proteasome/UCH37, Ub-AMC cleavage fluorescence; inhibition, % (no concentration beside the values); 0.33% of 330,000 active;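 active means mean inhibition over replicate wells above about 20%, limit read from the data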;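 further: 0% = compound-free wells with enzyme and 100% = wells lacking proteasome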
Target sequence (Q9Y5K5 whole entry, looked up): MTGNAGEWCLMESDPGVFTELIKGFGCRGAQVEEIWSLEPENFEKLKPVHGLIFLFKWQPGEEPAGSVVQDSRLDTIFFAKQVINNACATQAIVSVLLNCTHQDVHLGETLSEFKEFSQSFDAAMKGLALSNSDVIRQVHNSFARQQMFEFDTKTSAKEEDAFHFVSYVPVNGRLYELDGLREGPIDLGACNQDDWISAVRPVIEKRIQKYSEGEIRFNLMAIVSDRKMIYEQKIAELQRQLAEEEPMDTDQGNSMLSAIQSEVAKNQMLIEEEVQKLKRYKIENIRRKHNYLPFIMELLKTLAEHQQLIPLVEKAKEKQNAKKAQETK
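Material: Human UCH37 enzyme supplied as purified proteasome complex | Schedule: 30 min preincubation with enzyme, 25 min cleavage at room temperature | Detection: AMC fluorescence 355/460 nm | Measure: % inhibition of Ub-AMC cleavage fluorescence | Controls: Wells without proteasome as full block, compound-free enzyme plus substrate as uninhibited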
Cardiac RTF inh: cardiac RTF calcium desensitization; 0.12% of 340,000 active; AID 493244; P19429+P45379; inhibition, % at 7.15 µM; IANBD-labeled cardiac RTF, Ca2+ fluorescence;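 active means inhibition above the mean inhibition of all tested compounds plus 3 SD, cut at about 17% in these data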;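 further: assay run at fixed EC70 calcium of 1.6 mM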
cardiac RTF act: increases calcium sensitivity of human cardiac regulated thin filaments; IANBD-labeled TnC RTF fluorescence at EC20 calcium; 0% EC20 calcium, 100% full calcium; activation, % at 7.2 µM; 0.24% of 340,000 active;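 active means activation above the mean over all tested compounds plus 3 SD, cut at about 30% in these data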;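 further: rise in fluorescence read as greater calcium sensitivity of cardiac thin filaments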
ARNT TACC3 PPI: disrupts binding between human ARNT and TACC3 | AlphaScreen His-ARNT PAS-B/GST-TACC3 binding, luminescence; TACC3 fragment carries E629A point mutation | inhibition, % at 9.99 µM | 0.66% of 390,000 active | AID 623870;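 active means mean inhibition of replicates at least 50% and at least half of replicates each reaching 50%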;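 further: 0% = complete ARNT plus TACC3 wells and 100% = ARNT alone without TACC3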
SUMO Mot1 rescue: blocks SUMOylation pathway, rescuing yeast Mot1-301 growth. AID 2716. growth rescue, % at 18.8 µM. S. cerevisiae Mot1-301 growth rescue, ATP luminescence, 38.5C; percent above DMSO median, 100 means doubled. 1% of 320,000 active;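 active means every valid replicate shows activation above 250% relative to neutral control wells; inactive means the rest, any valid replicate at or below 250%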;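 further: OY570 slx delta 5 strain wells were the positive control but not used for scaling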
Efflux pump mplx: blocks antifungal efflux pumps in multiplex yeast assay; AID 485275; 0.44% of 330,000 active; S. cerevisiae Candida pump triplex, Nile Red efflux; inhibition, % at 10 µM;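 active means plate passing quality check with inhibition over a set limit, or well fluorescence over plate mean plus 4 SD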;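 further: Nile Red retained in pooled yeast measured as flow cytometry median fluorescence; 0% = buffer negative control and 100% = Enniatin B positive control; higher means more Nile Red kept so more efflux inhibition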
Active calls of the source: *; i = inactive; x = not tested or not shown; + = active, no number; ! = not active in a repeat.

SMILES | UCH37 inh | Cardiac RTF inh | cardiac RTF act | ARNT TACC3 PPI | SUMO Mot1 rescue | Efflux pump mplx
Cc1cc(-c2c(C)[nH]n(-c3ccc(Cl)cc3)c2=O)n[nH]1 | 0.5 | -7.2 | 6.4 | 56.5* | i | 0.1
CCOC(=O)C(=O)NN=Cc1ccc(F)cc1 | 4.7 | x | x | x | x | x
O=C(Cn1nc(Cc2ccncc2)c2ccccc2c1=O)N1CCc2ccccc2C1 | 20.1* | -7.9 | 6.2 | 34.3 | -12.7 | -0.3
Clc1ccc(OCc2nc(-c3ccccn3)no2)c(Br)c1 | 2.4 | -8.0 | 5.5 | -8.7 | 12.4 | 0.4
CCC(C)c1ccccc1OCCCCN1CCCC1 (stereo not drawn) | 31.0* | -8.5 | 6.2 | x | 5.7 | 0.1
O=c1[nH]c(-c2ccc(F)cc2)nc2c1sc(=S)n2-c1ccccc1 | 3.9 | -2.6 | -0.1 | -2.5 | 966.4* | 0.0
Cc1cc(C)cc(OCC(=O)NCCc2nc3ccccc3[nH]2)c1 | 1.3 | 0.0 | -3.5 | 4.1 | -0.8 | -0.1
COC1=C(Nc2ccccc2)C(=O)c2ccccc2C1=O | 8.3 | -6.2 | 2.8 | 46.1* | -10.4 | 0.1
CC(CC(C)C)=NNC(=O)Nc1ccccc1 | 2.0 | x | x | x | x | x
CC(C)(C)c1ccc(C(=O)NCCCn2ccnc2)cc1 | x | -4.2 | -3.8 | + | -1.6 | -0.1
O=C(NN=Cc1ccc(O)cc1)c1ccc(NC(=O)c2ccccc2Br)cc1 | 3.2 | x | x | x | x | x
CC(C)[C@H](NC(=O)NC1CCCC1)C(=O)O | 0.5 | 0.8 | -5.2 | -22.9 | x | -0.1
COC1=C(N)C(=O)c2nc(C)ccc2C1=O | x | -5.6 | -1.3 | 29.6* | x | x
O=C(NCc1ccc(F)cc1)[C@H]1[C@H](CO)[C@H]2Cn3c(cccc3=O)[C@@H]1N2C(=O)c1cnccn1 | x | x | x | -4.5 | x | x
c1ccc(CCNc2nc(-c3ccccn3)nc3ccccc23)cc1 | x | -7.1 | 4.1 | 63.7* | -8.8 | 0.1
O=c1[nH]ncc2c3ccccc3n(Cc3ccc(F)cc3)c12 | 5.3 | 2.2 | -1.9 | 13.7 | -8.9 | 0.1
Cc1cc(C)n2nc(C(=O)NN=Cc3ccc(Cl)cc3)nc2n1 | 2.3 | x | x | x | x | x
C(=N\c1nccs1)/c1c[nH]c2ccccc12 | x | -0.9 | 2.4 | 39.8* | 236.3 | -0.7
O=[N+]([O-])c1cc(/C=N/O)ccc1Oc1ccccc1Cl | x | -1.3 | -6.3 | 3.8 | 265.8* | 0.4
CSc1ccc2c(c1)N(CCC1CCCCN1C)c1ccccc1S2 (stereo not drawn) | -2.4 | 9.4 | 1.7 | 57.7*! | -3.4 | -0.1
COc1cccc(C=NNc2nncc(-c3ccccc3)n2)c1 | 2.1 | x | x | x | x | x
Cc1cc(C)n(/N=C/c2ccccc2)c(=O)c1C#N | x | -4.7 | 5.6 | 3.1 | -1.5 | 0.1
Cc1ccc(CN(Cc2cc3cccc(C)c3[nH]c2=O)C(=O)N(C)C)cc1 | 1.9 | -1.7 | -1.1 | 0.8 | 316.7* | 0.0
CC(C)CC(=O)NC(=S)Nc1ccc(N2CCCC2)c(Cl)c1 | 0.6 | x | x | 2.2 | 0.2 | -0.1
Cc1cccc(NC(=O)CCC(=O)N/N=C/c2ccc(O)cc2O)c1 | x | 1.0 | -5.3 | 60.2* | 19.5 | -0.2
SMILES | UCH37 inh | Cardiac RTF inh | cardiac RTF act | ARNT TACC3 PPI | SUMO Mot1 rescue | Efflux pump mplx
CC(C)c1ccc(/C=C(\NC(=O)c2ccccc2)C(=O)NCCCn2ccnc2)cc1 | 3.1 | -3.3 | 1.6 | x | 2.6 | -0.4
CC(C)N(C(=O)Cn1c(SCC(=O)NCc2ccc3c(c2)OCO3)nc2ccccc21)C(C)C | 4.3 | -0.1 | -1.7 | 0.4 | 307.4* | 0.1
CS(=O)(=O)N1CCC(Oc2ccccc2C(=O)NC(C2CC2)C2CC2)CC1 | 0.1 | 4.4 | 6.1 | 1.1 | 834.0* | 0.2
Cc1c(C(=O)OCC(=O)c2ccc3c(c2)OCCO3)oc2ccccc12 | 3.8 | -2.0 | 5.9 | -9.5 | 312.1* | 0.0
N/C(=N\OS(=O)(=O)c1ccc2ccccc2c1)c1ccccn1 | -3.3 | 6.0 | 2.2 | 58.7* | x | x
CC1CCN(c2ccc3c(c2)S(=O)(=O)c2cccc(C(=O)NCc4ccc(F)cc4)c2C3=O)CC1 | -0.4 | 3.3 | 105.3* | -4.4 | 2.5 | -0.2
Cc1[nH]c2ccccc2c(=O)c1CN(C)Cc1ccccc1 | 2.3 | 0.6 | 1.3 | x | 331.4* | 0.0
Cc1cc(C)nc(NS(=O)(=O)c2ccc(NC(=O)CCN3C(=O)c4ccccc4C3=O)cc2)n1 | 2.9 | -10.1 | 5.7 | x | -14.8 | -0.2
CC(CC(=O)NCc1ccco1)=NNC(=O)Cc1ccc(Cl)cc1 | 32.4* | x | x | x | x | x
Cc1ccc(-c2cc(C(F)F)n3ncc(C(=O)N4CCCc5ccccc54)c3n2)cc1 | 0.5 | -10.2 | 0.8 | 2.0 | 382.8* | -0.1
COc1ccc(CC(=NO)c2ccc(OC)cc2)cc1 | 2.2 | x | x | x | x | x
Cc1cc(=O)[nH]c(NN=C2CCCC/C2=C\c2ccccc2)n1 | 5.1 | x | x | x | x | x
O=C(COc1nsnc1N1CCOCC1)N/N=C/c1ccccc1O | x | 1.5 | -0.2 | 59.0* | 240.1 | -0.6
N/C(Cc1ccc(Cl)c(Cl)c1)=N\OC(=O)c1cccs1 | 2.6 | -6.4 | -6.1 | -0.9 | 323.5* | -0.1
Cc1nnc(NN=Cc2cccc(C(F)(F)F)c2)n1N | 6.7 | x | x | x | x | x
Cc1c(CCO)c(=O)n(-c2ccccc2)n1S(=O)(=O)c1c(Cl)cc(Cl)cc1Cl | -1.5 | -3.7 | 0.3 | 56.6* | x | 0.4
NC(CC(=O)Nc1ccc(F)cc1)=NO | -28.2 | x | x | x | x | x
CC(=NNC(=S)N1CC2CCC(CC2)C1)c1cnccn1 | x | -2.5 | -5.9 | 51.3* | x | x
C[C@@H]1CN([C@H](C)CO)C(=O)c2cc(C3=CCCCC3)cnc2O[C@H]1CN(C)C(=O)Cc1cccnc1 | x | x | x | + | x | x
COC(=O)c1[nH]c2cc(C)ccc2c1NC(=O)CN1CCOCC1 | -5.7 | -5.0 | 1.1 | -6.5 | -14.4 | 0.0
C[C@H](CO)N1C[C@H](C)[C@H](CN(C)S(C)(=O)=O)Oc2c(NC(=O)c3ccncc3)cccc2C1=O | x | x | x | -4.8 | x | x
C/C(CC(=O)NCc1ccco1)=N\NC(=O)Cc1ccc(Cl)cc1 | x | -7.0 | 5.5 | -12.7 | 9.2 | 0.0
Cc1n[nH]c(=S)n1N=Cc1ccc(OCc2ccc(Cl)cc2Cl)cc1 | 0.0 | x | x | x | x | x
O=S(=O)([N-]c1nc2ccccc2nc1-[n+]1ccc(-c2ccncc2)cc1)c1ccccc1 | 3.8 | -39.0 | 51.0* | x | -13.4 | 0.0
CCC(=O)/C=C1/Sc2ccccc2N1CC | 22.1* | -2.9 | -0.7 | 8.3 | 5.8 | -0.1
CSc1nc2n(n1)C(c1cccc(F)c1)C(C(=O)Nc1ccc(C)cc1C)=C(C)N2 (stereo not drawn) | 2.4 | 1.7 | 8.0 | -2.4 | -8.9 | -0.1
O=C(CN1CCN(S(=O)(=O)c2ccc(Br)cc2)CC1)NN=Cc1cc([N+](=O)[O-])ccc1Cl | 3.8 | x | x | x | x | x
